Values after ≈ are worked out from the molar mass of the structure shown. Active and inactive are the calls of the source. The calls are words filed in the database; no cut-off is given here.
Assays:
Staphylococcus aureus [1] = assay: Disruption of membrane in Staphylococcus aureus isolate DM4001R assessed as increase in ATP leakage at 4 times MIC after 1 hr by ATP bioluminescent assay relative to control; type: functional
Outline: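 S. aureus DM4001 grown to exponential phase, washed three times in 20 mM PBS (pH 7), resuspended to OD600 0.2. Compound added, suspensions held 1 hour at 37 °C, then centrifuged. Supernatant mixed with luciferase/luciferin enzyme mix; extracellular ATP quantified by luminescence. Replicated.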

Staphylococcus aureus [2] = assay: Disruption of cytoplasmic membrane in Staphylococcus aureus isolate DM4001R at 2 times MIC after 3000 secs by SYTOX green dye based fluorescence assay; type: functional
Outline: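 Clinical S. aureus isolate DM4001R incubated with SYTOX Green plus compound; membrane permeabilization read as increased fluorescence intensity. Measurements replicated.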

Lipid bilayer [3] = assay: Induction of membrane damage in DOPC/cholesterol large unilamellar vesicles assessed as calcein leakage at compound to lipid ratio of 1:16 after 1 hr by fluorescence assay relative to control
Outline: (§1)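 100 nm calcein-loaded LUVs made by film hydration; lipid content set by total phosphorus assay. DOPC/cholesterol (3:1, w/w) mimics mammalian and DOPE/DOPG (3:1, w/w) bacterial membranes. Compound in DMF added at lipid-to-compound ratio 16 (6.25 µM compound), final DMF limited to 0.5%. Fluorescence monitored at ex 490/em 520 nm for 1 hour; replicated.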

Lipid bilayer [4] = assay: Induction of membrane damage in DOPE/DOPG large unilamellar vesicles assessed as calcein leakage at compound to lipid ratio of 1:16 after 1 hr by fluorescence assay relative to control; outline: as §1
[5] = Cytotoxicity against human corneal fibroblasts assessed as reduction in cell viability at 100 uM after 4 hrs by CytoTox-ONE reagent-based LDH assay; conditions: corneal fibroblast
Outline: (§2)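 Human corneal fibroblasts exposed to compound; cytotoxicity taken from LDH leakage, with cells treated with 1% triton X-100 as positive control. Measurements replicated.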

[6] = Cytotoxicity against human corneal fibroblasts assessed as reduction in cell viability up to 250 uM after 4 hrs by CytoTox-ONE reagent-based LDH assay relative to control; conditions: corneal fibroblast; outline: as §2
Staphylococcus aureus [7] = assay: Antibacterial activity against Staphylococcus aureus ATCC 29213 at 0.5 times MIC after 30 serial passages; type: functional
Outline: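 Serial-passage resistance selection in S. aureus ATCC29213. MIC was determined by CA-MHB broth macrodilution (2-fold dilutions, ~5×10^5 CFU/mL, 35 °C). Cells grown at 0.5× MIC were recovered and used to prepare the inoculum for the next MIC assay, with MIC change read after each 24 h/35 °C round. This was repeated for 17 passages, or 30 passages for one compound. Replicated.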

Staphylococcus aureus [8] = assay: Bactericidal activity against methicillin-resistant Staphylococcus aureus DM21455 assessed as log reduction in bacterial load at 2 times MIC after 30 mins by time kill assay; type: functional
Outline: (§3)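 MRSA DM21455 was taken from colonies on 18-22 h TSA plates and diluted to 10^5~10^6 CFU/mL in PBS. Cells were exposed to 0.5×, 1×, 2× and 4× MIC at 35 °C, with a PBS control. Samples were taken at 10 min, 30 min, 1, 2, 4 and 8 h, 10-fold diluted in PBS and plated on MHA. Colonies were counted after 24-48 h at 35 °C. Replicated.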

Staphylococcus aureus [9] = assay: Bactericidal activity against methicillin-resistant Staphylococcus aureus DM21455 assessed as log reduction in bacterial load at 4 times MIC after 10 mins by time kill assay; type: functional; outline: as §3
[10] = Solubility of the compound in water; type: physicochemical; conditions: buffer
Enterococcus hirae = assay: Antibacterial activity against Enterococcus hirae ATCC 9790 after 24 hrs by two fold dilution assay; type: functional; conditions: ATCC 9790, 24 h
Outline: (§4)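 Broth macro-dilution per CLSI in cation-adjusted Mueller-Hinton broth; compounds dissolved in DMF, diluted in PBS to 1000 µg/mL stock, then serial 2-fold dilutions in CA-MHB in tubes. Inoculum from 18-20 h TSA colonies (direct colony suspension), adjusted to about 5× 10^5 CFU/mL. MIC read after 24 h at 35 °C as lowest concentration with no visible growth; biological replicates.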

Enterococcus faecalis = assay: Antibacterial activity against Enterococcus faecalis ATCC 29212 after 24 hrs by two fold dilution assay; type: functional; conditions: ATCC 29212, 24 h; outline: as §4
Enterococcus faecium [11] = assay: Antibacterial activity against vancomycin A-resistant Enterococcus faecium VRE 1008 after 24 hrs by two fold dilution assay; type: functional; conditions: VRE 1008, 24 h
Outline: (§5)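 CLSI broth macrodilution in cation-adjusted Mueller-Hinton broth. Compounds were dissolved in DMF and diluted in PBS to a 1000 µg/mL stock, then serially 2-fold diluted in CA-MHB. The inoculum came from colonies on 18-20 h TSA plates (direct colony suspension), adjusted to ~5×10^5 CFU/mL. Incubation was 24 h at 35 °C. MIC is the lowest concentration with no visible growth versus control. Biological replicates.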

Enterococcus faecium [12] = assay: Antibacterial activity against vancomycin A-resistant Enterococcus faecium VRE 1007 after 24 hrs by two fold dilution assay; type: functional; conditions: VRE 1007, 24 h; outline: as §5
Enterococcus faecium [13] = assay: Antibacterial activity against vancomycin A-resistant Enterococcus faecium VRE 1006 after 24 hrs by two fold dilution assay; type: functional; conditions: VRE 1006, 24 h; outline: as §5
Staphylococcus aureus [14] = assay: Antibacterial activity against methicillin-resistant Staphylococcus aureus ATCC BAA-38 after 24 hrs by two fold dilution assay; type: functional; conditions: ATCC BAA-38, 24 h; outline: as §5
Staphylococcus aureus [15] = assay: Antibacterial activity against methicillin-resistant Staphylococcus aureus ATCC 700699 after 24 hrs by two fold dilution assay; type: functional; conditions: Mu50, 24 h; outline: as §5
Staphylococcus aureus [16] = assay: Antibacterial activity against methicillin-resistant Staphylococcus aureus ATCC 43300 after 24 hrs by two fold dilution assay; type: functional; conditions: ATCC 43300, 24 h; outline: as §5
Staphylococcus aureus [17] = assay: Antibacterial activity against methicillin-resistant Staphylococcus aureus DB57964 after 24 hrs by two fold dilution assay; type: functional; conditions: DB57964, 24 h; outline: as §5
Staphylococcus aureus [18] = assay: Antibacterial activity against methicillin-resistant Staphylococcus aureus DB68004 after 24 hrs by two fold dilution assay; type: functional; conditions: DB68004, 24 h; outline: as §5
Staphylococcus aureus [19] = assay: Antibacterial activity against methicillin-resistant Staphylococcus aureus DB6506 after 24 hrs by two fold dilution assay; type: functional; conditions: DB6506, 24 h; outline: as §5
Staphylococcus aureus [20] = assay: Antibacterial activity against methicillin-sensitive Staphylococcus aureus ATCC 29737 after 24 hrs by two fold dilution assay; type: functional; conditions: ATCC 29737, 24 h; outline: as §5
Staphylococcus aureus [21] = assay: Antibacterial activity against methicillin-sensitive Staphylococcus aureus ATCC 6538 after 24 hrs by two fold dilution assay; type: functional; conditions: ATCC 6538, 24 h; outline: as §5
Staphylococcus aureus [22] = assay: Antibacterial activity against methicillin-sensitive Staphylococcus aureus ATCC 29213 after 24 hrs by two fold dilution assay; type: functional; conditions: ATCC 29213, 24 h; outline: as §5
Staphylococcus aureus [23] = assay: Antibacterial activity against methicillin-sensitive Staphylococcus aureus DM4400R after 24 hrs by two fold dilution assay; type: functional; outline: as §5
Staphylococcus aureus [24] = assay: Antibacterial activity against methicillin-sensitive Staphylococcus aureus DM4299 after 24 hrs by two fold dilution assay; type: functional; conditions: DM4299, 24 h; outline: as §5
Staphylococcus aureus [25] = assay: Antibacterial activity against methicillin-sensitive Staphylococcus aureus DM4583R after 24 hrs by two fold dilution assay; type: functional; outline: as §5
Bacillus cereus = assay: Antibacterial activity against Bacillus cereus ATCC 11778 after 24 hrs by two fold dilution assay; type: functional; conditions: ATCC 11778, 24 h; outline: as §4
Staphylococcus aureus [26] = assay: Antibacterial activity against methicillin-resistant Staphylococcus aureus DM 9808R after 24 hrs by two fold dilution assay; type: functional; outline: as §5
Staphylococcus aureus [27] = assay: Antibacterial activity against methicillin-resistant Staphylococcus aureus DM 21455 after 24 hrs by two fold dilution assay; type: functional; conditions: DM 21455, 24 h; outline: as §5
Staphylococcus aureus [28] = assay: Antibacterial activity against Staphylococcus aureus DM 4001R after 24 hrs by two fold dilution assay; type: functional; outline: as §5
[29] = Selectivity index, ratio of HC50 for New Zealand White rabbit RBC to MIC for Staphylococcus aureus DM 4001R
Outline: (§6)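 Ratio of HC50 to MIC. For HC50, fresh New Zealand White rabbit RBCs were pelleted (3000 rpm, 10 min), washed twice in PBS and mixed with serially diluted compounds (in DMF or PBS) at a final 4% v/v. After 60 min at 37 °C and centrifugation, supernatant absorbance was read at 576 nm. % hemolysis was normalised to 2% Triton X-100 (positive) and PBS/DMF (negative). MIC came from CA-MHB broth macrodilution, 24 h at 35 °C.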

[30] = Selectivity index, ratio of HC50 for New Zealand White rabbit RBC to MIC for methicillin-resistant Staphylococcus aureus DM 9808R; outline: as §6
[31] = Selectivity index, ratio of HC50 for New Zealand White rabbit RBC to MIC for methicillin-resistant Staphylococcus aureus DM 21455; outline: as §6
[32] = Selectivity index, ratio of HC50 for New Zealand White rabbit RBC to MIC for Bacillus cereus ATCC 11778; outline: as §6

COC(=O)[C@H](CCCNC(=N)N)NC(=O)[C@H](CCCNC(=N)N)NC(=O)COc1cc(OCC=C(C)C)cc2oc3cc(OCC=C(C)C)cc(OCC(=O)N[C@@H](CCCNC(=N)N)C(=O)N[C@@H](CCCNC(=N)N)C(=O)OC)c3c(=O)c12
Activity (Staphylococcus aureus [1]): 66.4%
Activity (Staphylococcus aureus [2]): Active
Activity (Lipid bilayer [3]): < 20%
Activity (Lipid bilayer [4]): 63.3%
Activity [5]: Non-Toxic
Activity [6]: 27.4%
Activity (Staphylococcus aureus [7]): Active
log(activity) (Staphylococcus aureus [8]): 3
log(activity) (Staphylococcus aureus [9]): 3
solubility [10]: Soluble
MIC (Enterococcus hirae): 6.25 µg/mL (≈ 5.36 µM)
MIC (Enterococcus faecalis): 6.25 µg/mL (≈ 5.36 µM)
MIC (Enterococcus faecium [11]): 3.13 µg/mL (≈ 2.69 µM)
MIC (Enterococcus faecium [12]): 1.56 µg/mL (≈ 1.34 µM)
MIC (Enterococcus faecium [13]): 1.56 µg/mL (≈ 1.34 µM)
MIC (Staphylococcus aureus [14]): 3.13 µg/mL (≈ 2.69 µM)
MIC (Staphylococcus aureus [15]): 1.56 µg/mL (≈ 1.34 µM)
MIC (Staphylococcus aureus [16]): 1.56 µg/mL (≈ 1.34 µM)
MIC (Staphylococcus aureus [17]): 1.56 µg/mL (≈ 1.34 µM)
MIC (Staphylococcus aureus [18]): 1.56 µg/mL (≈ 1.34 µM)
MIC (Staphylococcus aureus [19]): 1.56 µg/mL (≈ 1.34 µM)
MIC (Staphylococcus aureus [20]): 1.56 µg/mL (≈ 1.34 µM)
MIC (Staphylococcus aureus [21]): 1.56 µg/mL (≈ 1.34 µM)
MIC (Staphylococcus aureus [22]): 3.13 µg/mL (≈ 2.69 µM)
MIC (Staphylococcus aureus [23]): 3.13 µg/mL (≈ 2.69 µM)
MIC (Staphylococcus aureus [24]): 1.56 µg/mL (≈ 1.34 µM)
MIC (Staphylococcus aureus [25]): 3.13 µg/mL (≈ 2.69 µM)
MIC (Bacillus cereus): 3.13 µg/mL (≈ 2.69 µM)
MIC (Staphylococcus aureus [26]): 3.13 µg/mL (≈ 2.69 µM)
MIC (Staphylococcus aureus [27]): 3.13 µg/mL (≈ 2.69 µM)
MIC (Staphylococcus aureus [28]): 1.56 µg/mL (≈ 1.34 µM)

COC(=O)[C@H](CCCNC(=N)N)NC(=O)COc1cc(OCC=C(C)C)cc2oc3cc(OCC=C(C)C)cc(OCC=C(C)C)c3c(=O)c12
MIC (Bacillus cereus): 1.56 µg/mL (≈ 2.25 µM)
MIC (Staphylococcus aureus [26]): 1.56 µg/mL (≈ 2.25 µM)
MIC (Staphylococcus aureus [27]): 0.78 µg/mL (≈ 1.13 µM)
MIC (Staphylococcus aureus [28]): 1.56 µg/mL (≈ 2.25 µM)
Selectivity Index [29]: 21 to 42
Selectivity Index [30]: 21 to 42
Selectivity Index [31]: 21 to 42
Selectivity Index [32]: 21 to 42

Source: ChEMBL document CHEMBL4052597, “Symmetrically Substituted Xanthone Amphiphiles Combat Gram-Positive Bacterial Resistance with Enhanced Membrane Selectivity” (J Med Chem, 2017)
